Converted amounts (≈) assume the structure as drawn. The source made the active and inactive calls. The calls are words filed in the database; no cut-off is given here.
Columns and labels:
Candida albicans [1] = assay: Antifungal activity against fluconazole-resistant Candida albicans 07109 after 24 hrs by serial dilution method in presence of fluconazole; type: functional
Method in brief: (§1)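 Tested in combination with fluconazole against each fluconazole-resistant C. albicans strain. Interaction was scored by fractional inhibitory concentration index (FICI): synergy at FICI ≤ 0.5, indifference at 0.5 < FICI ≤ 4, antagonism at FICI > 4.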

Candida albicans [2] = assay: Antifungal activity against fluconazole-resistant Candida albicans 100 after 24 hrs by serial dilution method in presence of fluconazole; type: functional; method in brief: as §1
Candida albicans [3] = assay: Antifungal activity against fluconazole-resistant Candida albicans 805 after 24 hrs by serial dilution method in presence of fluconazole; type: functional; method in brief: as §1
Candida albicans [4] = assay: Antifungal activity against fluconazole-sensitive Candida albicans SC5314 assessed as reduction in cytoplasmic density at 8 ug/ml after 8 hrs by TEM analysis; type: functional, organism-based
Method in brief: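 Transmission electron microscopy of C. albicans SC5314 cells exposed to 8 μg/mL for 8 h. Untreated cells and cells given fluconazole 8 μg/mL for 8 h served as controls. Cell wall layers, cytoplasmic density and vacuole shape were compared by eye.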

Candida albicans [5] = assay: Antifungal activity against fluconazole-sensitive Candida albicans SC5314 assessed as change in ergosterol composition at 8 ug/ml after 24 hrs by GC-MS analysis (reference value: 90%); type: functional
Method in brief: (§2)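 C. albicans SC5314 exposed to 8 μg/mL for 24 h, sterols analysed by GC-MS with cholesterol internal standard; each sterol expressed as % of total sterol fraction versus no-drug control; average of three independent experiments.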

Candida albicans [6] = assay: Antifungal activity against fluconazole-sensitive Candida albicans SC5314 assessed as change in sterol composition at 8 ug/ml after 24 hrs by GC-MS analysis (reference value: 8.5%); type: functional; method in brief: as §2
CYP2C19 [7] = molecular target: T1, CYP2C19 (Homo sapiens, UniProt P33261); assay: Inhibition of CYP2C19 in human liver microsomes assessed as S-mephenytoin conversion to 4'-hydroxy mephenytoin at 2.5 uM preincubated for 10 mins followed by NADPH addition measured after 15 mins by LC-MS/MS analysis relative to control; type: ADME; conditions: probe S-mephenytoin
T1 sequence (P33261 whole entry): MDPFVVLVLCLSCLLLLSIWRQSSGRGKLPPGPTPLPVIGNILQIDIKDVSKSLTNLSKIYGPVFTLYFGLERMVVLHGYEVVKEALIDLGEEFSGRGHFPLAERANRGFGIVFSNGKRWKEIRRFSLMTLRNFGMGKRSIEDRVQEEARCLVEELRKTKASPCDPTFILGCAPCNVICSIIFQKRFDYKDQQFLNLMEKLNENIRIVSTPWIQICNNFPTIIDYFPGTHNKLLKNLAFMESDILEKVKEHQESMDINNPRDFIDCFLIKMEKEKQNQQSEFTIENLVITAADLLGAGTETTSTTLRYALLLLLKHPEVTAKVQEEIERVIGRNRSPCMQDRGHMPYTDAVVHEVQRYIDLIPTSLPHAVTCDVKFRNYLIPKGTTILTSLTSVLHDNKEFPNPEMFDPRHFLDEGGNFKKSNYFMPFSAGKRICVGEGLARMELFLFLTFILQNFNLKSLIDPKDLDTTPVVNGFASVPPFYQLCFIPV

CYP3A4 = CYP3A4 (Homo sapiens, UniProt P08684); assay: Inhibition of CYP3A4 in human liver microsomes assessed as midazolam conversion to 1'-hydroxy midazolam at 2.5 uM preincubated for 10 mins followed by NADPH addition measured after 15 mins by LC-MS/MS analysis relative to control; type: ADME; conditions: probe midazolam
Sequence of CYP3A4 (P08684 whole entry): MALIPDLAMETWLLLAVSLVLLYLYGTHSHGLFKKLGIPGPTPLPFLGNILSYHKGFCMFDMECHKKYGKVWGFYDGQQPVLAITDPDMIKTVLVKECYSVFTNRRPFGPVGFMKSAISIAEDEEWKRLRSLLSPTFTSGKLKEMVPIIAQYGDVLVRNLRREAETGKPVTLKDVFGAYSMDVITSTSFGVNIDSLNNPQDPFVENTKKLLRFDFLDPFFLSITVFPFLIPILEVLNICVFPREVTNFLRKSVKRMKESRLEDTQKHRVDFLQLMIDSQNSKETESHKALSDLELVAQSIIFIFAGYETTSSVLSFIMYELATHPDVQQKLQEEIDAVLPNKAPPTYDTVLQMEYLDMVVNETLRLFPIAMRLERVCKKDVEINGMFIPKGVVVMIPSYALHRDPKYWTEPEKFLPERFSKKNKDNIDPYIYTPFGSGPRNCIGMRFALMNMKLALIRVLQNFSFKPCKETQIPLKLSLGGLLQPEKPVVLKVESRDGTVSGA

CYP2C19 [8] = molecular target: T1, CYP2C19; assay: Inhibition of CYP2C19 in human liver microsomes assessed as S-mephenytoin conversion to 4'-hydroxy mephenytoin at 0.25 uM preincubated for 10 mins followed by NADPH addition measured after 15 mins by LC-MS/MS analysis relative to control; type: ADME; conditions: probe S-mephenytoin
CYP2C9 = CYP2C9 (Homo sapiens, UniProt P11712); assay: Inhibition of CYP2C9 in human liver microsomes assessed as tolbutamide conversion to 4-hydroxy tolbutamide at 0.25 uM preincubated for 10 mins followed by NADPH addition measured after 15 mins by LC-MS/MS analysis relative to control; type: ADME; conditions: probe tolbutamide
Sequence of CYP2C9 (P11712 whole entry): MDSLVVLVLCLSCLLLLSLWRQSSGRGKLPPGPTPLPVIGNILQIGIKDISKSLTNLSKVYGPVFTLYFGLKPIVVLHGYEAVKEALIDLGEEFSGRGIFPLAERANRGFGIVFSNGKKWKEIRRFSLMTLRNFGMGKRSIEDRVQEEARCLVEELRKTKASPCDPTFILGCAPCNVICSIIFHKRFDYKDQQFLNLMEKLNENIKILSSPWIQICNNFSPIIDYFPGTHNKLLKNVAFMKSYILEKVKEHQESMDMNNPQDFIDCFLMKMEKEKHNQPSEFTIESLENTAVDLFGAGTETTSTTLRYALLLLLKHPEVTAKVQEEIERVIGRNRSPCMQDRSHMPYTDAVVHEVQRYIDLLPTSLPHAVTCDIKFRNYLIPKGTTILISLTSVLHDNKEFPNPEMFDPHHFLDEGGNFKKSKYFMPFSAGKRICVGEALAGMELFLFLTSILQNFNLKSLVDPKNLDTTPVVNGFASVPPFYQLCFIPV

Cytochrome P450 2C9 = Cytochrome P450 2C9 (Homo sapiens, UniProt P11712); assay: Inhibition of CYP2C9 in human liver microsomes assessed as tolbutamide conversion to 4-hydroxy tolbutamide preincubated for 10 mins followed by NADPH addition measured after 15 mins by LC-MS/MS analysis; type: ADME
Sequence of Cytochrome P450 2C9 (P11712 whole entry): as above

Cytochrome P450 3A4 [9] = molecular target: T2, Cytochrome P450 3A4 (Homo sapiens, UniProt P08684); assay: Inhibition of CYP3A4 in human liver microsomes assessed as testosterone conversion to 6-hydroxy testosterone preincubated for 10 mins followed by NADPH addition measured after 15 mins by LC-MS/MS analysis; type: ADME
T2 sequence (P08684 whole entry): as the sequence (P08684 whole entry) above

Cytochrome P450 3A4 [10] = molecular target: T2, Cytochrome P450 3A4; assay: Inhibition of CYP3A4 in human liver microsomes assessed as midazolam conversion to 1'-hydroxy midazolam preincubated for 10 mins followed by NADPH addition measured after 15 mins by LC-MS/MS analysis; type: ADME
Candida parapsilosis = assay: Antifungal activity against Candida parapsilosis ATCC 22019 after 24 hrs by serial dilution method; type: functional; conditions: Lodderomyces parapsilosis, ATCC 22019, 24 h
Cryptococcus neoformans = assay: Antifungal activity against Cryptococcus neoformans 32609 after 72 hrs by serial dilution method; type: functional; conditions: Cryptococcus neoformans, 32609, 72 h
Trichophyton rubrum = assay: Antifungal activity against Trichophyton rubrum Cmccftla after 7 days by serial dilution method; type: functional; conditions: 168 h
Nannizzia gypsea = assay: Antifungal activity against Microsporum gypseum Cmccfmza after 7 days by serial dilution method; type: functional; conditions: 168 h
Candida albicans [11] = assay: Fungicidal activity against fluconazole-sensitive Candida albicans SC5314 assessed as reduction in fungi density after 24 hrs; type: functional, organism-based
Method in brief: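 Time-kill: C. albicans (SC5314 or 103) inoculated at 10^5 CFU/mL, untreated or with drug (2–32 μg/mL; fluconazole 32 μg/mL reference); CFU/mL counted after 0, 12, 24 and 48 h.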

Candida albicans [12] = assay: Inhibition of biofilm formation of fluconazole-sensitive Candida albicans SC5314 after 48 hrs by XTT assay; type: functional, organism-based
Method in brief: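 Biofilm formation by C. albicans SC5314 was tested with compound at 2–64 μg/mL. Untreated and fluconazole 64 μg/mL controls were included. Biofilm was quantified by XTT reduction and expressed as % of untreated control. Mean ± SD of three independent experiments; ANOVA and Student t test, p<0.05.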

Candida albicans [13] = assay: Inhibition of biofilm formation of fluconazole-resistant Candida albicans 103 after 48 hrs by XTT assay; type: functional, organism-based
Method in brief: (§3)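 Biofilm formation by C. albicans SC5314 or 103 in presence of 2–64 μg/mL drug (fluconazole 64 μg/mL reference); quantified by XTT reduction as % of blank control; mean ± standard deviation of three independent experiments, ANOVA and Student t test.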

Candida albicans [14] = assay: Inhibition of biofilm formation of fluconazole-resistant Candida albicans 103 at 32 ug/ml after 48 hrs by XTT assay; type: functional; conditions: Candida albicans, 103, 48 h; method in brief: as §3
Candida albicans [15] = assay: Inhibition of hyphal growth of fluconazole-sensitive Candida albicans SC5314 assessed as appearance of pseudohyphal form at 2 ug/ml after 16 hrs by light microscopic analysis; type: functional, organism-based
Method in brief: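 C. albicans SC5314 was grown in RPMI 1640 at 37 °C for 16 h, without compound or with 2–8 μg/mL. A fluconazole 8 μg/mL control was included. Cell morphology (hyphae, pseudohyphae, budding yeast) was then scored by microscopy.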

Candida albicans [16] = assay: Antifungal activity against fluconazole-resistant Candida albicans 07109 after 24 hrs by serial dilution method; type: functional; conditions: Candida albicans, 07109, 24 h
Candida albicans [17] = assay: Antifungal activity against fluconazole-resistant Candida albicans 103 after 24 hrs by serial dilution method in presence of fluconazole; type: functional; method in brief: as §1

Fc1ccc2c(c1)c1c(n2CCCOc2ccc(Cl)cc2)CCNC1
fractional inhibitory concentration index (FICI) (Candida albicans [1]): 0.252
fractional inhibitory concentration index (FICI) (Candida albicans [2]): 0.252
fractional inhibitory concentration index (FICI) (Candida albicans [3]): 0.252
Activity (Candida albicans [4]): Active
Activity (Candida albicans [5]): 40.2%
Activity (Candida albicans [6]): 31.5%
inhibition at 0.25 h, 2.5 µM (CYP2C19 [7]): 5%
inhibition at 0.25 h, 2.5 µM (CYP3A4): -10%
inhibition at 0.25 h, 0.25 µM (CYP2C19 [8]): 4%
inhibition at 0.25 h, 0.25 µM (CYP2C9): -2%
IC50 (Cytochrome P450 2C9): > 25 µM
IC50 (Cytochrome P450 3A4 [9]): 25 µM
IC50 (Cytochrome P450 3A4 [10]): 50 µM
MIC80 (Candida parapsilosis): 4 µg/mL (≈ 11.1 µM)
MIC80 (Cryptococcus neoformans): 1 µg/mL (≈ 2.79 µM)
MIC80 (Trichophyton rubrum): 2 µg/mL (≈ 5.57 µM)
MIC80 (Nannizzia gypsea): 1 µg/mL (≈ 2.79 µM)
Activity (Candida albicans [11]): Active
inhibition (Candida albicans [12]): Dose-dependent effect
inhibition (Candida albicans [13]): Dose-dependent effect
inhibition at 32 µg/mL (Candida albicans [14]): > 75%
growth inhibition (GI) (Candida albicans [15]): Active
MIC80 (Candida albicans [16]): 4 µg/mL (≈ 11.1 µM)
fractional inhibitory concentration index (FICI) (Candida albicans [17]): 0.252
